# Assays:
# Type in all cases: functional, cell-based
# Details in all cases: HCT-116, 48 h
# HCT-116 [1] = assay: Cytotoxicity against P53 deficient human HCT116 cells after 48 hrs by MTS assay
# Summary of the method: (§1)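 HCT116 colon tumour lines (wild type and isogenic p53- or p21-deficient, p21 disrupted by homologous recombination) grown in McCoy's 5A with 10% FBS, penicillin/streptomycin, L-glutamine and sodium pyruvate at 37 °C, 5% CO2. Seeded per well at 3000 (p53+, p53-), 4000 (p21+) or 6000 (p21-) cells. After 24 h, medium was replaced. Cells were exposed to varying concentrations for 48 h, and MTS bioreduction was read at 490 nm.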
# HCT-116 [2] = assay: Cytotoxicity against P53+ wild type human HCT116 cells after 48 hrs by MTS assay; summary of the method: as §1
# HCT-116 [3] = assay: Cytotoxicity against P21 deficient human HCT116 cells after 48 hrs by MTS assay; summary of the method: as §1
# HCT-116 [4] = assay: Cytotoxicity against P21+ wild type human HCT116 cells after 48 hrs by MTS assay; summary of the method: as §1
SMILES,IC50 (HCT-116 [1]),IC50 (HCT-116 [2]),IC50 (HCT-116 [3]),IC50 (HCT-116 [4])
CC(/C=C/C=C(C)/C=C/C=C(\C)C(=O)O)=C1/C(=O)C[C@H]2[C@@]3(C)CCC(=O)C(C)(C)[C@@H]3CC[C@]12C [STELLETIN E],> 5.39 µM,> 5.39 µM,0.039 µM,4.57 µM
CC(=O)O[C@H]1CC[C@@]2(C)[C@@H](CC[C@]3(C)/C(=C(C)/C=C/C=C(C)/C=C/C=C(\C)C(=O)O)C(=O)C[C@@H]23)C1(C)C,,,3.86 µM,> 4.92 µM
C\C(=C/C=C/C(C)=C1/C(=O)C[C@H]2[C@@]3(C)CCC(=O)C(C)(C)[C@@H]3CC[C@]12C)c1ccc(C)c(=O)o1 [STELLETIN A],,,0.26 µM,4.46 µM
CC(=O)O[C@H]1CC[C@@]2(C)[C@@H](CC[C@]3(C)\C(=C(C)/C=C/C=C(\C)c4ccc(C)c(=O)o4)C(=O)C[C@@H]23)C1(C)C [STELLETTIN C],,,0.3 µM,2.45 µM
CC(/C=C/C=C(\C)c1ccc(C)c(=O)o1)=C1/C(=O)C[C@H]2[C@@]3(C)CCC(=O)C(C)(C)[C@@H]3CC[C@]12C [STELLETTIN B],8.23 µM,7.25 µM,0.043 µM,0.65 µM
CC(=O)O[C@H]1CC[C@@]2(C)[C@@H](CC[C@]3(C)/C(=C(C)/C=C/C=C(\C)c4ccc(C)c(=O)o4)C(=O)C[C@@H]23)C1(C)C [STELLETTIN D],,,0.31 µM,0.43 µM
CC(=O)O[C@H]1CC[C@@]2(C)[C@@H](CC[C@]3(C)\C(=C(C)/C=C/C=C(C)/C=C/C=C(\C)C(=O)O)C(=O)C[C@@H]23)C1(C)C,,,3.98 µM,> 4.92 µM
CC(/C=C/C=C(\C)C(=O)O)=C\C=C\C(C)=C1\C(=O)C[C@H]2[C@@]3(C)CCC(=O)C(C)(C)[C@@H]3CC[C@]12C [RHABDASTRELLIC ACID A],,,3.49 µM,> 5.39 µM
